Measurements reported in article PMC4140444 (Drug Design, Development and Therapy, 2014).

What was measured:
[1] = Cytotoxicity, MTT assay on normal embryonic lung cells; format: cell-based; conditions: human, MRC-5 normal embryonic lung cells
How it was run: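 MRC-5 cells grown in DMEM with 10% fetal bovine serum and 100 U/mL penicillin–streptomycin, seeded at 5×10³–2×10⁴ cells/well, then held 24 h at 37°C in 5% CO2. Serial dilutions of test compound added in an equal volume of medium, with doxorubicin (positive) and DMSO (negative) controls, for 48 h. MTT applied for 2–4 h; formazan dissolved in DMSO with sonication; read at 550 nm against a 650 nm reference. IC50 is the concentration giving 50% growth inhibition versus the DMSO control.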

[2] = target: T1, CYP19 (a recombinant human aromatase) (Homo sapiens, UniProt P11511); assay: Aromatase inhibition assay; format: biochemical; conditions: screened at 12.5 μM
T1 sequence (P11511 1-503): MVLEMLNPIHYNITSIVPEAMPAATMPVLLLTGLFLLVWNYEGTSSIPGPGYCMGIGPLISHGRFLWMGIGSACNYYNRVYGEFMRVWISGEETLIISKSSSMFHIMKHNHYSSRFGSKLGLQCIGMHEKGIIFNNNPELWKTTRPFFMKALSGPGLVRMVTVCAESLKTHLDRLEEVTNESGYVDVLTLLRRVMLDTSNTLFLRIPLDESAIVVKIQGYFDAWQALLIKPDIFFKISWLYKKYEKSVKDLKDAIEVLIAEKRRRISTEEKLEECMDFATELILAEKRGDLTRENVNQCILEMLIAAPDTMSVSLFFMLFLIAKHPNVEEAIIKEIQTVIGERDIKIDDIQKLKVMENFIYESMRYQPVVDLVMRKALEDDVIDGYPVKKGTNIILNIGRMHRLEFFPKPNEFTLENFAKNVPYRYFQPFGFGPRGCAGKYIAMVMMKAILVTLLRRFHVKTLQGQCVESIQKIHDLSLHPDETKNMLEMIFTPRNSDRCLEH

[3] = tested on: human breast cancer MCF-7 cell line; conditions: cited from earlier work

SMILES | IC50 at 48 h [1] | Aromatase inhibitory activity (IC50 column, activity class) [2] | Cytotoxic activity against MCF-7 [3]
COc1cccc2c1C(=O)c1c(O)c3c(c(O)c1C2=O)C[C@@](O)(C(=O)CO)C[C@@H]3O[C@H]1C[C@H](N)[C@H](O)[C@H](C)O1 [Doxorubicin] | > 50 µg/mL |  | 
Oc1cccc2cccnc12 [Compound 1, 8-hydroxyquinoline] | 6.27 ± 0.58 µM | Inactive ^b | substantial cytotoxic activity
O=c1[nH]cc([N+](=O)[O-])c(=O)[nH]1 [Compound 2, 5-nitrouracil] | > 50 µg/mL | Inactive ^b | 
O=c1[nH]cc(I)c(=O)[nH]1 [Compound 3, 5-iodouracil] | > 50 µg/mL | Inactive ^b | 
